Results on five molecules are retold here after ChEMBL document CHEMBL4304834, “3-Amino-chromanes and Tetrahydroquinolines as Selective 5-HT2B, 5-HT7, or σ1 Receptor Ligands” (ACS Med Chem Lett, 2019).

For experiment [1], the target named is T1, 5-hydroxytryptamine receptor 1A (Homo sapiens, UniProt P08908).
T1 sequence (P08908 whole entry): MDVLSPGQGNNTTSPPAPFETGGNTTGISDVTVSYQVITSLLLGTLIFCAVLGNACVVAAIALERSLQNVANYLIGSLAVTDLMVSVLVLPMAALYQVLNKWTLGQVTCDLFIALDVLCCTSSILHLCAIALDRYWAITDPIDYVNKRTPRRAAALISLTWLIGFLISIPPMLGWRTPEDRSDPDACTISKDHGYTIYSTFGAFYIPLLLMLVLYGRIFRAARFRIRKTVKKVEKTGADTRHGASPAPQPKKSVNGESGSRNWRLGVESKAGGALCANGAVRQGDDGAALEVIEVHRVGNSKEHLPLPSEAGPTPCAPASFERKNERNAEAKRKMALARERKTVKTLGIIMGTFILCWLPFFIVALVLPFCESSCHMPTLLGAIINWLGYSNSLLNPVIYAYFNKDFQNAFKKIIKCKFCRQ
The experiment can be described thus: Displacement of [3H]-Way100635 from human recombinant 5-HT1A expressed in stable CHO cells after 90 mins by microbeta scintillation counting method. It counts as cell-based. Summed up:
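Run by NIMH Psychoactive Drug Screening Program. Otherwise, competition binding curves are generated and pKi is taken from a sigmoidal curve fit. Data are either triplicate measurements within one experiment, with the error from the fit, or the mean of repeated experiments, each run in triplicate.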
On the technique in general: Loss of bound radioactivity is the signal in a displacement assay; it reports binding, not function.

In experiment [2] the target is T2, 5-hydroxytryptamine receptor 2C (Homo sapiens, UniProt P28335).
T2 sequence (P28335 whole entry): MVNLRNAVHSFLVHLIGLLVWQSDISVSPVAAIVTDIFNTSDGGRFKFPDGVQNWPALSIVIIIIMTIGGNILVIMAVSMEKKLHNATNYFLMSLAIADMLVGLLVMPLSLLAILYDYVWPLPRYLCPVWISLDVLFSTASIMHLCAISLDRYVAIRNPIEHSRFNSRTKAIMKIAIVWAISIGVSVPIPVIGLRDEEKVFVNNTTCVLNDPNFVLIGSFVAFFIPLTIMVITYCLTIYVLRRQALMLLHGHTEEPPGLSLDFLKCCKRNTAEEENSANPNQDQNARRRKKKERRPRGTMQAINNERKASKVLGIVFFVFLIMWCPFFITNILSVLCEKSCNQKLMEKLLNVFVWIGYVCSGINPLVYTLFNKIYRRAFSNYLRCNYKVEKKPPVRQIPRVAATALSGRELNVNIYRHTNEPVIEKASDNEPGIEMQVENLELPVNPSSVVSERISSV
The experiment can be described thus: Displacement of [3H]-Mesulergine from human recombinant 5-HT2C receptor expressed in HEKT cells after 90 mins by microbeta scintillation counting method. It counts as cell-based. The method in brief: (§1)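 Radioligand binding run by the NIMH Psychoactive Drug Screening Program. […] Otherwise Ki comes from sigmoidal curve fits of triplicate measurements in a single experiment, or is averaged over repeated experiments each run in triplicate.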

Experiment [3] can be described thus: Displacement of [3H]-Flunitrazepam from BZP receptor in rat brain after 90 mins by microbeta scintillation counting method. It counts as tissue-based. The method in brief: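 Radioligand binding run by the NIMH Psychoactive Drug Screening Program. Otherwise Ki comes from sigmoidal curve fits of triplicate measurements in a single experiment, or is averaged over repeated experiments each run in triplicate.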

For experiment [4], the target named is Sodium-dependent dopamine transporter (Homo sapiens, UniProt Q01959). The experiment can be described thus: Displacement of [3H]-Win35428 from human recombinant DAT receptor expressed in stable HEK cells after 90 mins by microbeta scintillation counting method. Format: cell-based. The method in brief: (§2)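 Radioligand binding was run by the NIMH Psychoactive Drug Screening Program. Compounds were first screened at 10 μM. Those giving ≥50% binding were taken to full competition curves. Ki is reported as pKi from a sigmoidal curve fit of triplicate measurements in a single experiment; the error is the curve-fit error.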
Sequence of Sodium-dependent dopamine transporter (Q01959 whole entry): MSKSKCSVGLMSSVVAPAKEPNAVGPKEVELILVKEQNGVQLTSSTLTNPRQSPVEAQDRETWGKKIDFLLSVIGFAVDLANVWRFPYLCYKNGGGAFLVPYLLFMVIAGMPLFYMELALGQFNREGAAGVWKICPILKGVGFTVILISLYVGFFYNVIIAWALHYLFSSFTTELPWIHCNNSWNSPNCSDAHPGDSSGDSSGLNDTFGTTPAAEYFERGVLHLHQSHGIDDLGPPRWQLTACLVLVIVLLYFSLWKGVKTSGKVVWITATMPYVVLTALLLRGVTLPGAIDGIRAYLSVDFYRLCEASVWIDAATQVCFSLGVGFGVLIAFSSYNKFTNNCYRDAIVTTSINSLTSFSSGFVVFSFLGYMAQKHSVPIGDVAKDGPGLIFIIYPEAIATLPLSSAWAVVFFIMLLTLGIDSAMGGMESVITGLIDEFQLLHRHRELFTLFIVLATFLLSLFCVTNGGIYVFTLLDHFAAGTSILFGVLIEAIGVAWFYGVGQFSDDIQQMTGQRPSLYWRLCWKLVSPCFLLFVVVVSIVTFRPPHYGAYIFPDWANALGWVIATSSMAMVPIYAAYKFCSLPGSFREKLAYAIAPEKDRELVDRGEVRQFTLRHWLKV

The target of experiment [5] is Histamine H2 receptor (Homo sapiens, UniProt P25021). The experiment can be described thus: Displacement of [125I]-Iodoaminopotentidine from human recombinant histamine H2 receptor expressed in stable HEK cells after 90 mins by microbeta scintillation counting method. Format: cell-based. The method in brief:
as §1

For experiment [6], the target named is Muscarinic acetylcholine receptor M3 (Homo sapiens, UniProt P20309). The experiment in a line: Displacement of [3H]-QNB/[3H]-NMS from human recombinant Muscarinic acetylcholine M3 receptor expressed in stable CHO cells after 90 mins by microbeta scintillation counting method. Format: cell-based. The method in brief: as §2
Sequence of Muscarinic acetylcholine receptor M3 (P20309 whole entry): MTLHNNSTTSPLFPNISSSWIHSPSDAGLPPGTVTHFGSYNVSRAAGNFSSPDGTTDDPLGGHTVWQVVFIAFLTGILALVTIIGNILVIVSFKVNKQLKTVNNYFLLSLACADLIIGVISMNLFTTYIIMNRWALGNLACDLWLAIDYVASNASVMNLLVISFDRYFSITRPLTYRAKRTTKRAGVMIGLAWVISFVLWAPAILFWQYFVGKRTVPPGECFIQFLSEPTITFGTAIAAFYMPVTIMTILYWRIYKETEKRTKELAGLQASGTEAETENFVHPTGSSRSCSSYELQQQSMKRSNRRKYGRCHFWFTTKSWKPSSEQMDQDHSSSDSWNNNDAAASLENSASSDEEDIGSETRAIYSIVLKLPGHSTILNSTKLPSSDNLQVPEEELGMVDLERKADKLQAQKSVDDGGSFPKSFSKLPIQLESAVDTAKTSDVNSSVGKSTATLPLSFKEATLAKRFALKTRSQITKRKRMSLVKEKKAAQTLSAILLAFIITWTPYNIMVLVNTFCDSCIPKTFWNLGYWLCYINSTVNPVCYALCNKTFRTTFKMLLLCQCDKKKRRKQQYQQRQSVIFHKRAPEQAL
In experiment [7] the target is T3, Alpha-2C adrenergic receptor (Homo sapiens) (UniProt P18825).
T3 sequence (whole entry): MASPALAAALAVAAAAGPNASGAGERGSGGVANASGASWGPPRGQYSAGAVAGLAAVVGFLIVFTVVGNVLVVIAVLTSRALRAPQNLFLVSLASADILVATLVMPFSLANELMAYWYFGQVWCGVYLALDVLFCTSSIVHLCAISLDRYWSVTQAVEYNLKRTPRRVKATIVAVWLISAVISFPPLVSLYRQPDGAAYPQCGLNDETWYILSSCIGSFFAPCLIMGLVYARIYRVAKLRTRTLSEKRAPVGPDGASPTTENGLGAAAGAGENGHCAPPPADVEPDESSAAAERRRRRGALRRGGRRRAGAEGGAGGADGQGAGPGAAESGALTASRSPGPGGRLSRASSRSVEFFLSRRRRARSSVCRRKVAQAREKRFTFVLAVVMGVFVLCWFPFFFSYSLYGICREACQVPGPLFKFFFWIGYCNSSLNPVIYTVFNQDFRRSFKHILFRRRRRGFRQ
The experiment can be described thus: Displacement of [3H]-Rauwolscine from human recombinant adrenergic Alpha2C receptor expressed in stable MDCK cells at 10 uM after 90 mins by microbeta scintillation counting method relative to control. Format: cell-based.

The target in experiment [8] is D(1B) dopamine receptor (Homo sapiens, UniProt P21918). The experiment can be described thus: Displacement of [3H]-SCH23390 from human recombinant dopamine D5 receptor expressed in HEKT cells at 10 uM after 90 mins by microbeta scintillation counting method relative to control. Format: cell-based.
Sequence of D(1B) dopamine receptor (P21918 whole entry): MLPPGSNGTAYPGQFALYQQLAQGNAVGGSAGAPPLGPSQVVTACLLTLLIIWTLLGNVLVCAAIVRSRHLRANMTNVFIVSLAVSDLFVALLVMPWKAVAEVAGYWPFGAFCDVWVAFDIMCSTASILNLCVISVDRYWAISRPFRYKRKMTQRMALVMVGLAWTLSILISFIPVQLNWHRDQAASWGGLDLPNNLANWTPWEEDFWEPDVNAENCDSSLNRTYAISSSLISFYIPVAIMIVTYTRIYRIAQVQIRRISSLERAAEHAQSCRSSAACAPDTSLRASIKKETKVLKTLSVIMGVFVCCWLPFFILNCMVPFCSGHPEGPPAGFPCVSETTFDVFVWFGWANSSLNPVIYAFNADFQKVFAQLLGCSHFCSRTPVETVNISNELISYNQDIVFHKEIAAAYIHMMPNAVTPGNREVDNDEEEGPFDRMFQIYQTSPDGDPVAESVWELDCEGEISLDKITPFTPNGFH
Experiment [9] addresses Sigma intracellular receptor 2 (Homo sapiens, UniProt Q5BJF2). The experiment can be described thus: Displacement of […] from human recombinant sigma2 receptor expressed in HEKT cells at 10 uM after 90 mins by microbeta scintillation counting method relative to control. It counts as cell-based. Summed up:
as §1

Sequence of Sigma intracellular receptor 2 (Q5BJF2 whole entry): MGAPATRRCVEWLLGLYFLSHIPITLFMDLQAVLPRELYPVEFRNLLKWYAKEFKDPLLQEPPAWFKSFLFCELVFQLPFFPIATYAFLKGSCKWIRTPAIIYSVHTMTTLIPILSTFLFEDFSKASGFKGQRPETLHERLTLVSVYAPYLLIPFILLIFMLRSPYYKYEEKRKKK
Sequence of Histamine H2 receptor (P25021 whole entry): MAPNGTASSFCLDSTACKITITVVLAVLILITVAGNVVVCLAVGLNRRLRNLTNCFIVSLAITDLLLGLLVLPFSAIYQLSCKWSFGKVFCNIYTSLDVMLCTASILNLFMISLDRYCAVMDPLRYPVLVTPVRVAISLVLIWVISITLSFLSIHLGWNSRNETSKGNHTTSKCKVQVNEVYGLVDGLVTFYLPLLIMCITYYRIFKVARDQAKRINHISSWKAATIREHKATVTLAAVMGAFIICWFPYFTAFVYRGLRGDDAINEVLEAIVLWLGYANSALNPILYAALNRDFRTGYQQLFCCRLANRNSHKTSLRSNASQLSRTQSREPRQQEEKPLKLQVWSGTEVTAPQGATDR

In the case of `COc1cc(OC)c2c(c1)OC[C@@]1(C)NCC[C@@H]21` (racemic), the Ki in experiment [1] (read-out: pKi (converted)) was 1 µM; in experiment [2], 1.58 µM; in experiment [4] it was more than 10 µM; in experiment [5], more than 10 µM; in [6], more than 10 µM. In addition, the pKi (usually the Ki on a negative log10 scale, so that one unit is a factor of ten) in [3] was 5.2. The inhibition in experiment [7], in experiment [8] and in experiment [9] was less than 50% each time.

In the case of `C[C@@]12CN(c3ccccc3)c3ccccc3[C@@H]1CCN2` (racemic), the Ki in experiment [1] (cho, read-out: Ki) was more than 10 µM; in experiment [1] (read-out: pKi (converted)), more than 10 µM; in [2], more than 10 µM; in experiment [4], more than 10 µM; in [5] it was 2 µM; in experiment [6], more than 10 µM.

Take `CC[C@H]1c2ccccc2N(c2ccccc2)C[C@@]1(C)N` (racemic): the Ki is 0.074 µM in [1] (read-out: Ki); 3.98 µM in experiment [2]; 3.16 µM in experiment [4]; more than 10 µM in [5]; more than 10 µM in experiment [6].

On to `CC[C@H]1c2cc(C)ccc2OC[C@@]1(C)N` (racemic), for which the Ki in experiment [1] (read-out: pKi (converted)) was 2 µM; in [2] it was 2.51 µM; in experiment [4], more than 10 µM; in experiment [5], more than 10 µM; in experiment [6], more than 10 µM. The molecule further gave a pKi in experiment [3] of less than 5. The inhibition in [7], in [8] and in experiment [9] was less than 50% each time.

With `CC[C@H]1c2cc(OC)ccc2CC[C@@]1(C)N` (racemic), the Ki in experiment [1] (read-out: pKi (converted)) was 0.631 µM; in experiment [2] it was 2.51 µM; in [4] it was 5.01 µM; in [5] it was more than 10 µM; in [6] it was more than 10 µM. This molecule also yielded a pKi in [3] of 5.8. The inhibition in [7], in experiment [8] and in [9] was less than 50% each time.
